We go through two compounds from publication PMC5499931 (OncoTargets and therapy, 2017).

Entries after “also recorded” stand apart in the source; their conditions may differ. *1 amine or outer side, *2 acyl side, *3 side chain or, on linkers, in order; H or OH if unused. Where a SMILES comes first, the peptide text is derived from it. Side-chain parts run from the residue outwards. [ ]: non-standard residue; d: D form. The star is where a group is joined. Ethylenediamine = C(CN[*:2])N[*:1]; Hyp = O=C(O)[C@@H]1C[C@@H](O)CN1; Phg = N[C@H](C(=O)O)c1ccccc1; CO = O=C([*:1])[*:2]; Bn = c1ccc(C*)cc1

The test system of data set [1] is patients with advanced NETs. Kind of data set: MTD/dose-limiting toxicity. The data set is classed as in vivo, human. As to conditions: 80 and 120 mg; first two treatment cycles. The procedure, abridged: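 Dose escalation in cohorts of 3–6 patients, starting at 80 mg IM every 28 days. Later doses were chosen in 20 mg multiples by a two-parameter Bayesian logistic regression model with overdose control. Intra-patient escalation was not allowed; de-escalation was permitted. DLT window was the first two 28-day cycles. Evaluable patients had two injections with sufficient safety evaluation, or a DLT. MTD was defined as the highest dose with expected DLT in ≤33%.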

The subject of data set [2] is patients with advanced NETs. Kind of data set: Bradycardia. The data set is classed as in vivo, human. To be noted: for Odds ratio [95% CI] of bradycardia (HR <40 bpm) for a 1.5-fold increase in pasireotide concentration: logistic regression, not statistically significant. The essentials: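 HR recorded by 24-hour Holter on Cycle 1 Day 1 and Cycle 2 Day 1 in all patients. Bradycardia, defined as minimum HR <40 bpm, was analysed by pooling vital signs, 12-lead ECG and Holter data. Post hoc review covered dose-escalation cohorts plus the 120 mg expansion cohort. Dosing was IM every 28 days.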

Data set [3] is described as follows: Pasireotide plasma concentrations. Format: in vivo. To be noted: human, im.
Data set [4] concerns patients with advanced NETs. Kind of data set: AEs regardless of study drug relationship. The data set is classed as in vivo, human. The essentials: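 Open-label, multicentre phase I in adults with advanced, well- or moderately differentiated NETs progressing within the prior 12 months; HbA1c >7.0% excluded. Test compound given as long-acting IM injection every 28 days. Safety set was everyone receiving at least one dose, grouped by first dose received. AEs coded by MedDRA 18.0; laboratory abnormalities graded by CTCAE 3.0.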

Data set [5] has as its system patients with advanced carcinoid syndrome refractory to octreotide LAR. As to conditions: pasireotide LAR 60 mg vs octreotide LAR 30 mg; cited from earlier work.

Usually Cmax stands for the highest concentration seen after dosing. `NCCCC[C@@H]1NC(=O)[C@@H](Cc2c[nH]c3ccccc23)NC(=O)[C@H](c2ccccc2)NC(=O)[C@@H]2C[C@@H](OC(=O)NCCN)CN2C(=O)[C@H](Cc2ccccc2)NC(=O)[C@H](Cc2ccc(OCc3ccccc3)cc2)NC1=O` [Pasireotide LAR, pasireotide] (cyclo([Hyp]([CO-Ethylenediamine])[Phg][dW]KY(Bn)F)): the “Protocol-defined dose-limiting toxicities (DLTs)” value in data set [1] is listed as “No protocol-defined dose-limiting toxicities; also recorded: no protocol-defined DLTs”. For the same compound, in data set [2] (120 mg (5/16), Holter assessment, post hoc), the “Incidence of bradycardia (HR <40 bpm)” value was 31%. The “Odds ratio [95% CI] of bradycardia (HR <40 bpm) for a 1.5-fold increase in pasireotide concentration” value in data set [2] (day time (6 am through 10 pm)) is 1.67 [0.38–7.34]; in data set [2] (night time (10 pm through 6 am)) it was 2.02 [0.49–8.29]. In addition, the Cmax in data set [3] (80 mg) is 13.7 ± 11.5 ng/mL; in data set [3] (120 mg), 23.2 ± 31.4 ng/mL. Moreover, the entries for the “AEs of any grade, patients” value in data set [4] (80 mg) and in data set [4] (120 mg) were 92% and 100%, respectively. Further, the “AEs, Total” value in data set [4] (80 mg i.m./28 days (n=13), Grade 3/4) was 9 (69.2) n (%); in data set [4] (80 mg i.m./28 days (n=13), all grade), 12 (92.3) n (%); in data set [4] (120 mg i.m./28 days (n=16), Grade 3/4), 11 (68.8) n (%); in data set [4] (120 mg i.m./28 days (n=16), all grade), 16 (100) n (%); in data set [4] (all patients, 80 or 120 mg (N=29), Grade 3/4), 20 (69.0) n (%); in data set [4] (all patients, 80 or 120 mg (N=29), all grade) it was 28 (96.6) n (%).

Turning to octreotide [octreotide LAR], the “Tumor control rate at month 6” value in data set [5] was 46.2%.
